For one compound, Activity and IC50 results are on record in ChEMBL document CHEMBL4706489, “Hydrogen sulfide releasing oridonin derivatives induce apoptosis through extrinsic and intrinsic pathways” (Eur J Med Chem, 2020).

Calls of active or inactive are those of the source. The calls are words filed in the database; no cut-off is given here.

Experiment [1] deals with K562. In words: Induction of cell cycle arrest in human K562 cells assessed as accumulation at G1 phase at 1 uM after 48 hrs by propidium iodide staining based flow cytometric analysis (reference value: 43.24 to 43.37%). The format is functional. (A flow cytometer gives signals particle by particle.)
For experiment [2], the system named is K562. The experiment in a line: Induction of cell cycle arrest in human K562 cells assessed as accumulation at G2 phase at 1 uM after 48 hrs by propidium iodide staining based flow cytometric analysis (reference value: 10.96 to 12.03%). The class given is functional.
Experiment [3] deals with K562. In words: Induction of apoptosis in human K562 cells assessed as early apoptotic cells at 2 uM after 48 hrs by annexin V FITC and propidium iodide staining based flow cytometric analysis (reference value: 2.13%). The class given is functional.
Experiment [4] has as its system HepG2. The experiment in a line: Induction of apoptosis in human HepG2 cells assessed as early apoptotic cells at 1 uM after 48 hrs by annexin V FITC and propidium iodide staining based flow cytometric analysis (reference value: 2.89%). The class given is functional.
Experiment [5] concerns HepG2. In words: Induction of apoptosis in human HepG2 cells assessed as late apoptotic cells at 1 uM after 48 hrs by annexin V FITC and propidium iodide staining based flow cytometric analysis (reference value: 3.17%). The format is functional.
Experiment [6] concerns K562. In words: Induction of apoptosis in human K562 cells assessed as increase in cleaved caspase-3 at 1 uM after 24 hrs by chemiluminescence based apoptosis array method. The format is functional, cell-based. In outline: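 K562 cells were treated with 1 test agent for 24 h. Diluted total-cell lysates were applied to a human apoptosis antibody array covering 35 apoptosis-related proteins for 24 h. Unbound protein was washed off, and arrays were probed with a biotinylated detection antibody for 1 h. Relative expression was read from chemiluminescent signal by digital imaging.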

The next experiment deals with L02. The experiment in a line: Cytotoxicity against human L02 cells assessed as cell viability after 72 hrs by MTT assay. Particulars: L02, 72 h. In general terms: Tetrazolium dyes change colour on reduction, which living cells bring about.
The next experiment concerns HepG2 (human). In words: Induction of apoptosis in human HepG2 cells after 48 hrs by annexin V FITC and propidium iodide staining based flow cytometric analysis. Particulars: dose 0.5-2 µM.

A word on the IC50: it is the concentration that gives 50% inhibition. With `C=C1C(=O)[C@]23[C@H](OC(=O)CCC(=O)OCCCCCCOc4ccc(-c5cc(=S)ss5)cc4)[C@H]1CC[C@H]2[C@@]12CO[C@@]3(O)[C@@H](O)[C@@H]1C(C)(C)CC[C@@H]2OC(C)=O`, the Activity in the experiment on K562 [1] is 34.14%; in the experiment on K562 [2], 10.32%; with K562 [3], 23.75%; in the experiment with HepG2 [4], 25.53%; in the experiment on HepG2 [5], 12.72%; with HepG2 (human) it was “Dose-dependent effect”. Further, the outcome in the experiment on K562 [6] was Active. The 50% inhibitory concentration (IC50) with L02 is 17.6 µM.
